# Laboratory results published in ChEMBL document CHEMBL1933044.
# Calls of active or inactive are those of the source. The rule behind the calls is not given here.
# Experiments:
# [1] = Antagonist activity at NMDAR in rat cerebellar granule neurons assessed as inhibition of glutamate-induced calcium flux after 5 mins using FURA-2AM in presence of glycine; type: functional
# Outline: (§1)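 Primary cerebellar granule neuron cultures grown on poly-L-lysine-coated glass coverslips and used after 7-14 days in vitro. Intracellular calcium recorded in real time over 1200 s. Cells were stimulated with NMDA or glutamate (100 μM, with 10 μM glycine), then given increasing cumulative compound concentrations. Percent inhibition at each concentration was fitted by non-linear regression (variable slope). At least three experiments on three culture batches.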
# [2] = Antagonist activity at NMDAR in rat cerebellar granule neurons assessed as inhibition of NMDA-induced calcium flux after 5 mins using FURA-2AM in presence of glycine; type: functional; outline: as §1
# Trypanosoma brucei [3] = test: Antitrypanosomal activity against bloodstream form of Trypanosoma brucei 427 after 48 hrs by hemocytometer analysis; type: functional, organism-based; settings: Trypanosoma brucei, 427, 48 h
# Human alphaherpesvirus 1 = test: Antiviral activity against HSV1 assessed as inhibition of viral replication; type: functional, organism-based
# Outline: (§2)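 Cell culture virus assays. Inhibition of virus replication and compound cytotoxicity were scored by microscopic examination and confirmed by a colorimetric MTS cell viability assay. Selectivity index is the ratio of cytotoxic to antiviral concentration.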
# Human alphaherpesvirus 2 = test: Antiviral activity against HSV2 assessed as inhibition of viral replication; type: functional, organism-based; outline: as §2
# Vaccinia virus = test: Antiviral activity against Vaccinia virus assessed as inhibition of viral replication; type: functional, organism-based; settings: Orthopoxvirus vaccinia; outline: as §2
# Feline coronavirus = test: Antiviral activity against Feline coronavirus assessed as inhibition of viral replication; type: functional, organism-based; outline: as §2
# Human respirovirus 3 = test: Antiviral activity against Parainfluenza-3 virus assessed as inhibition of viral replication; type: functional, organism-based; outline: as §2
# [4] = tested on: Respiratory syncytial virus; test: Antiviral activity against RSV assessed as inhibition of viral replication; type: functional, organism-based; outline: as §2
# Sindbis virus = test: Antiviral activity against Sindbis virus assessed as inhibition of viral replication; type: functional, organism-based; outline: as §2
# Punta Toro virus = test: Antiviral activity against Punta Toro virus assessed as inhibition of viral replication; type: functional, organism-based; outline: as §2
# Coxsackievirus B4 = test: Antiviral activity against Coxsackievirus B4 assessed as inhibition of viral replication; type: functional, organism-based; outline: as §2
# Reovirus sp. = test: Antiviral activity against Reovirus 1 assessed as inhibition of viral replication; type: functional, organism-based; outline: as §2
# [5] = tested on: Vesicular stomatitis virus; test: Antiviral activity against VSV in HeLa cells assessed as inhibition of viral replication; type: functional, organism-based; outline: as §2
# [6] = tested on: Vesicular stomatitis virus; test: Antiviral activity against VSV in human HEL cells assessed as viability by MTS based microscopy; type: functional, organism-based; outline: as §2
# [7] = Selectivity index, ratio of cytotoxicity for HeLa cells to ratio of EC50 for Vesicular stomatitis virus; type: toxicity, cell-based; settings: human, read-out: Selectivity Index; outline: as §2
# [8] = target: Matrix protein 2 (Influenza A virus) (UniProt P06821); test: Inhibition of Influenza A virus (A/Puerto Rico/8/1934(H1N1)) M2 channel expressed in Xenopus oocytes at 100 uM by two-electrode voltage clamp assay; type: cell-based; settings: Oocyte
# Trypanosoma brucei [9] = test: Ratio of compound IC90 to rimantadine IC90 for bloodstream form of Trypanosoma brucei 427; type: functional
# H3N2 subtype = test: Antiinfluenza activity against Influenza A virus (A/Hong Kong/7/1987(H3N2)) assessed as inhibition of viral replication; type: functional, organism-based; outline: as §2
# Influenza B virus = test: Antiinfluenza activity against Influenza B virus (B/Hong Kong/05/1972) assessed as inhibition of viral replication; type: functional; outline: as §2
# Influenza A virus = test: Antiinfluenza activity against Influenza A virus (A/Puerto Rico/8/1934(H1N1)) assessed as inhibition of viral replication; type: functional, organism-based; outline: as §2
# Matrix protein 2 (Influenza A virus), sequence (P06821 whole entry): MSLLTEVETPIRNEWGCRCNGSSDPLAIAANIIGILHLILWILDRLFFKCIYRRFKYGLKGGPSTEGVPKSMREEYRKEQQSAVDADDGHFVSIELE
Structure (SMILES),IC50 [1],IC50 [2],IC50 (Trypanosoma brucei [3]),IC90 (Trypanosoma brucei [3]),Activity (Human alphaherpesvirus 1),Activity (Human alphaherpesvirus 2),Activity (Vaccinia virus),Activity (Feline coronavirus),Activity (Human respirovirus 3),Activity [4],Activity (Sindbis virus),Activity (Punta Toro virus),Activity (Coxsackievirus B4),Activity (Reovirus sp.),inhibition [8],further results
CN(Cc1ccccc1)C12CC3CC(C)(CC(C1)c1ccccc13)C2,> 500 µM,> 200 µM,5.25 µM,10.8 µM,inactive,inactive,inactive,inactive,inactive,inactive,inactive,inactive,inactive,inactive,,
CC12CC3CC(N4CCCCC4)(CC(C1)c1ccccc13)C2,> 500 µM,101 µM,,,inactive,inactive,inactive,inactive,inactive,inactive,inactive,inactive,inactive,inactive,,EC50 [5]: 54 µM; Activity [6]: inactive
CNC12CC3CC(C)(CC(C1)c1ccccc13)C2,455 µM,19.4 µM,4.46 µM,6.66 µM,inactive,inactive,inactive,inactive,inactive,inactive,inactive,inactive,inactive,inactive,,
C#CCN(CC#C)C12CC3CC(C)(CC(C1)c1ccccc13)C2,> 500 µM,> 200 µM,13.4 µM,21.6 µM,inactive,inactive,inactive,inactive,inactive,inactive,inactive,inactive,inactive,inactive,,EC50 [5]: 4 µM; selectivity ratio [7]: 25; Activity [6]: inactive
CC12CC3CC(N)(CC(C1)c1ccccc13)C2,22 µM,13.6 µM,4.8 µM,9.6 µM,inactive,inactive,inactive,inactive,inactive,inactive,inactive,inactive,inactive,inactive,inactive,
C#CCNC12CC3CC(C)(CC(C1)c1ccccc13)C2,> 500 µM,27.5 µM,1.99 µM,3.14 µM,inactive,inactive,inactive,inactive,inactive,inactive,inactive,inactive,inactive,inactive,,Ratio (Trypanosoma brucei [9]): >4
CC12CC3CC(NCc4ccccc4)(CC(C1)c1ccccc13)C2,> 500 µM,> 200 µM,3 µM,6.55 µM,inactive,inactive,inactive,inactive,inactive,inactive,inactive,inactive,inactive,inactive,inactive,Activity (H3N2 subtype): inactive; Activity (Influenza B virus): inactive; EC50 (Influenza A virus): 10 µM
CC(N)C12CC3CC(CC(C3)C1)C2 (centres undefined) [RIMANTADINE],,,,14 µM,,,,,,,,,,,,
CC12CC3CC(C)(C1)CC(N)(C3)C2 [MEMANTINE],,,,21.4 µM,,,,,,,,,,,,
CN(C)C12CC3CC(C)(CC(C1)c1ccccc13)C2,87 µM,11.8 µM,1.99 µM,3.14 µM,inactive,inactive,inactive,inactive,inactive,inactive,inactive,inactive,inactive,inactive,inactive,
